# Columns and labels:
# [1] = molecular target: T1, Prostaglandin G/H synthase 1 (Ovis aries, UniProt P05979); experiment: Inhibition of ovine Prostaglandin G/H synthase 1
# T1 sequence (P05979 whole entry): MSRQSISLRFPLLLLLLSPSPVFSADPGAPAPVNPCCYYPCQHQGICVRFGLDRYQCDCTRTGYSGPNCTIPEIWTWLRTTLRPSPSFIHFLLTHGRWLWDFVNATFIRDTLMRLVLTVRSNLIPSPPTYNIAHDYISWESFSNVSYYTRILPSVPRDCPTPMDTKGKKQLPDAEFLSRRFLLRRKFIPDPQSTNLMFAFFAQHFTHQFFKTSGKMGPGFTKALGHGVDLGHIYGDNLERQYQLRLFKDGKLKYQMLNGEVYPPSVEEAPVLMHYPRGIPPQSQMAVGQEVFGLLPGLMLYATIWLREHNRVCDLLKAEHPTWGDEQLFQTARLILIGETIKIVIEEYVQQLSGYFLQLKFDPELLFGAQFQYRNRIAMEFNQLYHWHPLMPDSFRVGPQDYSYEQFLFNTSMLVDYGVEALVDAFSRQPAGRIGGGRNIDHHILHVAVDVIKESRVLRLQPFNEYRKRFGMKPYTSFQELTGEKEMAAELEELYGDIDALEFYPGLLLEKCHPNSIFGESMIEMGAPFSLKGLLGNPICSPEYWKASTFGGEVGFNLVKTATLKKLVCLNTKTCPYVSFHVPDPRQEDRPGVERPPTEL
# Method in brief: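 Ovine COX-1 with heme in 0.1 M Tris-HCl pH 8.0, 5 mM EDTA, 2 mM phenol. Test drug from DMSO stock at 0.001–100 μM final, preincubated 5 min at 37 °C. Arachidonic acid added, stopped with 1 M HCl after 2 min. IC50 from concentration–inhibition curve, duplicate determinations.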
# Rattus norvegicus [2] = species on record: Rattus norvegicus; experiment: Percent inhibition of analgesic activity in a rat model 4% NaCl-induced abdominal constriction assay at 30 min; format: functional, Abdomen
# Method in brief: (§1)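 Male Sprague-Dawley rats given test compound orally at 5 mg/kg. Writhing (abdominal constriction) induced by 4% NaCl. Inhibition of writhing scored at 30 or 60 min after dosing. Mean ± SEM, n = 4-6.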
# Rattus norvegicus [3] = species on record: Rattus norvegicus; experiment: Percent inhibition of analgesic activity in a rat model 4% NaCl-induced abdominal constriction assay at 60 min; format: functional, Abdomen; method in brief: as §1
# [4] = molecular target: T2, Prostaglandin G/H synthase 2 (Rattus norvegicus) (UniProt P35355)
# T2 sequence (whole entry): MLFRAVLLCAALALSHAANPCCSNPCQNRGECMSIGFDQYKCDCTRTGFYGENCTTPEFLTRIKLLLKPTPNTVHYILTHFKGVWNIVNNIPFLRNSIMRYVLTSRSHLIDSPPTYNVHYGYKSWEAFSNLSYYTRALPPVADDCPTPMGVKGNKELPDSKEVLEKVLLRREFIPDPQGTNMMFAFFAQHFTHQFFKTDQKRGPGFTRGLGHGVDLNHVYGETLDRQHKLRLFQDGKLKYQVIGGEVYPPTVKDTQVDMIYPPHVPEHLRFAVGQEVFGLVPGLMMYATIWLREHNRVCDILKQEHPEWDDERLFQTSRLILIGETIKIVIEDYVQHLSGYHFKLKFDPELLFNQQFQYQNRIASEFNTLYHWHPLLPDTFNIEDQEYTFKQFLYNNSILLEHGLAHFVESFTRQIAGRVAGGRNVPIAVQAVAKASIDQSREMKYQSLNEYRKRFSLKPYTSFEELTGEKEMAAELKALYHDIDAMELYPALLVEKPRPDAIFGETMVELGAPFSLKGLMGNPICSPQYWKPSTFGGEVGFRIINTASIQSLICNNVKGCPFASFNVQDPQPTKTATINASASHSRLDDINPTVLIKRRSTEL
SMILES,IC50 [1],Inhibition (Rattus norvegicus [2]),Inhibition (Rattus norvegicus [3]),ID50 [4]
CSc1ccc(-c2cc(-c3ccccc3)c(-c3ccc(S(C)(=O)=O)cc3)c(=O)o2)cc1,37.7 µM,72%,64.7%,7.9 mg/kg
COc1ccc(-c2cc(-c3ccccc3)c(-c3ccc(N=[N+]=[N-])cc3)c(=O)o2)cc1,> 100 µM,47.2%,55.5%,5.6 mg/kg
COc1ccc(-c2cc(-c3ccccc3)c(-c3ccc(S(C)(=O)=O)cc3)c(=O)o2)cc1,> 100 µM,37.5%,69%,19.2 mg/kg
CS(=O)(=O)c1ccc(-c2c(-c3ccccc3)cc(-c3ccccc3)oc2=O)cc1,> 100 µM,,,
CSc1ccc(-c2cc(-c3ccccc3)c(-c3ccc(N=[N+]=[N-])cc3)c(=O)o2)cc1,30 µM,,,
CS(=O)(=O)c1ccc(-c2c(-c3ccccc3)cc(-c3ccc(O)cc3)oc2=O)cc1,> 100 µM,,,
COc1ccc(-c2cc(-c3ccc(S(C)(=O)=O)cc3)c(-c3ccc(F)cc3)c(=O)o2)cc1,10.7 µM,,,
CS(=O)(=O)c1ccc(-c2cc(-c3ccccc3)c(-c3ccccc3)c(=O)o2)cc1,> 100 µM,,,
CS(=O)(=O)c1ccc(-c2cc(-c3ccc(F)cc3)oc(=O)c2-c2ccccc2)cc1,11 µM,,,
Cc1ccc(-c2cc(-c3ccc(S(C)(=O)=O)cc3)c(-c3ccccc3)c(=O)o2)cc1,> 100 µM,,,
CSc1ccc(-c2cc(-c3ccc(F)cc3)c(-c3ccc(S(C)(=O)=O)cc3)c(=O)o2)cc1,> 100 µM,,,
CCOc1ccc(-c2cc(-c3ccc(S(C)(=O)=O)cc3)c(-c3ccccc3)c(=O)o2)cc1,31.6 µM,,,
CS(=O)(=O)c1ccc(-c2cc(-c3ccccc3)oc(=O)c2-c2cccnc2)cc1,3.2 µM,,,
COc1ccc(-c2cc(-c3ccc(S(C)(=O)=O)cc3)c(-c3ccccc3)c(=O)o2)cc1,31.5 µM,,,
CCOc1ccc(-c2cc(-c3ccc(F)cc3)c(-c3ccc(S(C)(=O)=O)cc3)c(=O)o2)cc1,3.2 µM,,,
CCc1ccc(-c2cc(-c3ccccc3)c(-c3ccc(S(C)(=O)=O)cc3)c(=O)o2)cc1,> 100 µM,,,
COc1ccc(-c2cc(-c3ccc(S(C)(=O)=O)cc3)c(-c3ccncc3)c(=O)o2)cc1,> 100 µM,58.3%,55%,21.4 mg/kg
CCOc1ccc(-c2cc(-c3ccccc3)c(-c3ccc(N=[N+]=[N-])cc3)c(=O)o2)cc1,> 100 µM,,,

SMILES,IC50 [1],Inhibition (Rattus norvegicus [2]),Inhibition (Rattus norvegicus [3]),ID50 [4]
Cc1ccc(-c2cc(C(F)(F)F)nn2-c2ccc(S(N)(=O)=O)cc2)cc1 [CELECOXIB],,69.33%,,
Cc1ccc(-c2cc(-c3ccccc3)c(-c3ccc(S(C)(=O)=O)cc3)c(=O)o2)cc1,> 100 µM,,,
CS(=O)(=O)c1ccc(-c2cc(-c3ccc(C(F)(F)F)cc3)oc(=O)c2-c2ccccc2)cc1,25.3 µM,,,
CS(=O)(=O)c1ccc(-c2c(-c3ccccc3)cc(-c3ccc([N+](=O)[O-])cc3)oc2=O)cc1,> 100 µM,,,
CCc1ccc(-c2cc(-c3ccc(S(C)(=O)=O)cc3)c(-c3ccccc3)c(=O)o2)cc1,> 100 µM,,,
CS(=O)(=O)c1ccc(-c2c(-c3cccnc3)cc(-c3ccccc3)oc2=O)cc1,3 µM,,,
CCOc1ccc(-c2cc(-c3ccccc3)c(-c3ccc(S(C)(=O)=O)cc3)c(=O)o2)cc1,> 100 µM,58.3%,75%,5.6 mg/kg
CSc1ccc(-c2cc(-c3ccc(S(C)(=O)=O)cc3)c(-c3ccccc3)c(=O)o2)cc1,31.2 µM,,,
CS(=O)(=O)c1ccc(-c2cc(-c3ccccc3)oc(=O)c2-c2ccccc2)cc1,> 100 µM,,,
COc1ccc(-c2cc(-c3ccc(S(C)(=O)=O)cc3)c(-c3cccnc3)c(=O)o2)cc1,0.15 µM,,,
CS(=O)(=O)c1ccc(-c2c(-c3ccccc3)cc(-c3ccc(C(F)(F)F)cc3)oc2=O)cc1,> 100 µM,,,
CCOc1ccc(-c2cc(-c3ccc(S(C)(=O)=O)cc3)c(-c3ccc(F)cc3)c(=O)o2)cc1,1.07 µM,,,
CS(=O)(=O)c1ccc(-c2c(-c3ccccc3)cc(-c3ccc(N)cc3)oc2=O)cc1,32.5 µM,,,
CS(=O)(=O)c1ccc(-c2c(-c3ccccc3)cc(-c3ccc(F)cc3)oc2=O)cc1,> 100 µM,,,
COc1ccc(-c2cc(-c3ccc(F)cc3)c(-c3ccc(S(C)(=O)=O)cc3)c(=O)o2)cc1,20 µM,,,
COc1ccc(-c2cc(-c3cccnc3)c(-c3ccc(S(C)(=O)=O)cc3)c(=O)o2)cc1,0.44 µM,,,
CS(=O)(=O)c1ccc(-c2cc(-c3ccccc3)oc(=O)c2-c2ccncc2)cc1,> 100 µM,,,
